Source: PubChem BioAssay
Shown are actives, neighbours in structure and some others; about 1.8% of the full set was active somewhere.
Runt-SMMHC FRET – inhibitors of RUNX1 Runt–CBFb-SMMHC binding, primary screen, biochemical, FRET, Cerulean-Runt, Venus-CBFb-SMMHC, uHTS; AID 1434, 2008; Runt-related transcription factor 1 (Homo sapiens) + Core-binding factor subunit beta …; Cerulean-Runt/Venus-CBFb-SMMHC FRET ratio 530/480, 1 h; 0.74% of 220,000 active; inhibition, % at 20 µM;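 active means mean inhibition across duplicate retests at 20 µM reaching about 50%, limit read from the data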;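 further: 0% = DMSO wells and 100% = wells with excess untagged CBFb-SMMHC; inhibitors lower the FRET ratio by blocking Runt binding to CBFb-SMMHC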
Target sequence (Q01196 whole entry, looked up): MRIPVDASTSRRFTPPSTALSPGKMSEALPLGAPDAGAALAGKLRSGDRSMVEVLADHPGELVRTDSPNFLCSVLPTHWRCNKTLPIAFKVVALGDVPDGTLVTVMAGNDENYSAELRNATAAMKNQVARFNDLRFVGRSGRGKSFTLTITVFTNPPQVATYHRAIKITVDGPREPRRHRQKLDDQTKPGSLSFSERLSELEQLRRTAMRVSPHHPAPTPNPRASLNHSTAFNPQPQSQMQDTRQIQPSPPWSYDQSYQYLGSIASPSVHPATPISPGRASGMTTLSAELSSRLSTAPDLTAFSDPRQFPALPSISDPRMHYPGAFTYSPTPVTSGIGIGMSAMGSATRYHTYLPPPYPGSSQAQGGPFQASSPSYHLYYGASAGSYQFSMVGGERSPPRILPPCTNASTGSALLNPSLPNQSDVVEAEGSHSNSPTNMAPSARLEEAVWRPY
Target sequence (Q13951 whole entry, looked up): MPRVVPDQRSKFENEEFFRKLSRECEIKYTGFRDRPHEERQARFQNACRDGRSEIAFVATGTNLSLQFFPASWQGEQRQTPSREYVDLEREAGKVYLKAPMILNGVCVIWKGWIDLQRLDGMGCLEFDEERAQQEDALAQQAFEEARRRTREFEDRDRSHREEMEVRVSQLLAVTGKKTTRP
RanGTP-Impb inh – inhibitors of RanGTP-importin-beta interaction, primary screen, biochemical, FRET, CFP-Ran, YFP-importin-beta, homogeneous; Ran GTPase (GTP-bound) - importin-beta complex; cell-free CFP-Ran/YFP-importin-beta FRET ratio; inhibition, % (concentration not given with the values); 1.1% of 300,000 active; AID 2216, 2009;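 active means more than half of the replicate wells show a fall in the fluorescence ratio signal beyond about 16%, limit read from the data, passing the limit was not always enough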;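 further: 0% = DMSO wells and 100% = Ran loaded with GDP instead of GTP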
Runt-CBFb FRET – inhibitors of RUNX1 Runt–CBFb binding, primary screen, biochemical, FRET, Cerulean-Runt, Venus-CBFb, uHTS | inhibition, % at 20 µM | Cerulean-Runt/Venus-CBFb FRET ratio 530/480, 1 h | Runt-related transcription factor 1 (Homo sapiens) + Core-binding factor subunit beta … | 0.46% of 220,000 active;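 active means inhibition over about 50% at 20 µM in the single-dose screen, limit read from the data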;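 further: 0% = DMSO wells and 100% = excess unlabeled CBFb competitor control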
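System: Cerulean-labeled Runt domain protein | Quantity: 100 nM of each labeled protein | Schedule: 1 h compound exposure, room temperature | Detection: Fluorescence energy transfer, 422 nm excitation, 530/480 nm emission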
Hck Nef HTS – inhibitors of Nef-activated human Hck kinase, primary screen, biochemical, Z-Lyte FRET, 384-well, Hck-YEEI | Tyrosine-protein kinase HCK (Homo sapiens), P08631 | Recombinant Hck-YEEI plus Nef, Z-Lyte FRET kinase assay | inhibition, % at 20 µM | 0.68% of 220,000 active | AID 463187, 2010;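 active means Hck-Nef kinase inhibition above about 50%, limit read from the data; inactive means inhibition below that limit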;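 further: 0% = DMSO with Hck plus Nef and 100% = Hck alone without Nef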
Starred values were filed as active, the others as inactive.

Cc1nnc2sc(-c3ccc(NC(=O)c4cccnc4)cc3)nn12 was read as Hck Nef HTS -1.
`COc1ccc(C2CC(c3ccc(Cl)cc3Cl)n3nc(N)nc3N2)cc1` (configuration not stated) gave Runt-SMMHC FRET -7, RanGTP-Impb inh 4 and Hck Nef HTS 7.
`CCSc1nc(N)c2c3c(sc2n1)CN(C)CC3` gave Runt-SMMHC FRET 18, RanGTP-Impb inh 5, Runt-CBFb FRET 2 and Hck Nef HTS -5.
CS(=O)(=O)c1cccc(C(=O)Nc2ccc3c(c2)OCCCO3)c1 was read as RanGTP-Impb inh -1.
CNC(=O)c1c(NC(=O)c2ccc(S(=O)(=O)N3CCCCC3C)cc2)sc2c1CCN(C)C2 (configuration not stated) was read as RanGTP-Impb inh 50*.
`O=C(Nc1ccc2nc(-c3cccs3)c(-c3cccs3)nc2c1)N1CCOCC1` gave Runt-SMMHC FRET 62*, RanGTP-Impb inh 96*, Runt-CBFb FRET 41 and Hck Nef HTS 12.
CCCCn1nc(NC(=O)CC)c2cc3cc(OC)ccc3nc21 was read as RanGTP-Impb inh 65*.
`CN1CCc2c(sc3c2C(=O)NC(c2ccco2)N3)C1` (configuration not stated) gave Runt-SMMHC FRET 38, RanGTP-Impb inh 113*, Runt-CBFb FRET 127* and Hck Nef HTS 2.
For COCCCNC(=O)C(C#N)c1nc2ccccc2nc1N1CCN(Cc2ccccc2)CC1 (configuration not stated) the results were Runt-SMMHC FRET 24, RanGTP-Impb inh inconclusive, Runt-CBFb FRET 24 and Hck Nef HTS -17.
`COc1ccc2c(c1)c(C(=O)CN1CCN(C(=O)c3ccco3)CC1)c(C)n2C` gave Runt-SMMHC FRET -38, RanGTP-Impb inh 19*, Runt-CBFb FRET -3 and Hck Nef HTS 2.
Screening COc1ccc(CCn2c(C)cc(C(=O)COC(=O)c3cnccn3)c2C)cc1 returned RanGTP-Impb inh -1.
Cc1cc(Cl)n2c(nc3ccccc32)c1C#N was read as Runt-SMMHC FRET -17, RanGTP-Impb inh inconclusive, Runt-CBFb FRET 1 and Hck Nef HTS 0.
Cc1cccn2c(=O)c3cc(C(N)=S)c(=N)n(CCCOC(C)C)c3nc12 was read as Runt-SMMHC FRET 65*, RanGTP-Impb inh 174*, Runt-CBFb FRET 57* and Hck Nef HTS 27.
For COc1ccccc1CC(=O)Nc1sc2c(c1C(N)=O)CCCC2 the results were RanGTP-Impb inh -5.
O=C(Nc1ccc(S(=O)(=O)N2CCOCC2)cc1)C1CC(=O)N(c2ccc(F)cc2)C1 (configuration not stated) was read as RanGTP-Impb inh 4.
For CCOc1cc(C2C3=C(CC(C)(C)CC3=O)N(CCOC)C3=C2C(=O)CC(C)(C)C3)ccc1O the results were RanGTP-Impb inh 4.
For Cc1cc(NCCOCCO)n2c(nc3ccccc32)c1C#N the results were RanGTP-Impb inh 21*.
`Cc1cccc2cc3c(NC(=O)C(C)C)nn(C)c3nc12` gave Runt-SMMHC FRET 22, RanGTP-Impb inh 47*, Runt-CBFb FRET 14 and Hck Nef HTS 21.
Screening CCC(C)COC(=O)C(C#N)c1nc2ccccc2nc1N1CCCCC1 (configuration not stated) returned Runt-SMMHC FRET 0, RanGTP-Impb inh 23*, Runt-CBFb FRET 2 and Hck Nef HTS 2.
Screening O=C(NC(NNc1ccc([N+](=O)[O-])cc1)(C(F)(F)F)C(F)(F)F)c1ccccc1Cl returned Runt-SMMHC FRET -7, RanGTP-Impb inh 23*, Runt-CBFb FRET -1 and Hck Nef HTS -1.
`C=CCN(CC=C)c1nc2ccccc2nc1C(C#N)C(=O)OC(C)C` (configuration not stated) gave Runt-SMMHC FRET 115*, RanGTP-Impb inh 29*, Runt-CBFb FRET 16 and Hck Nef HTS 0.
Screening CN1CCc2c(sc(NC(=O)C3CCCN3S(=O)(=O)c3ccc(Cl)s3)c2C(N)=O)C1 (configuration not stated) returned RanGTP-Impb inh 164*.
